Assay results from ChEMBL document CHEMBL2040711, “Synthesis, characterization and antimicrobial studies of some new quinoline incorporated benzimidazole derivatives” (2012).

Columns and labels:
Format in all cases: functional
Conditions in all cases: read-out: DIZ
Staphylococcus aureus [1] = assay: Antibacterial activity against Staphylococcus aureus at 12.5 ug/ml after 24 to 48 hrs by well plate diffusion method
Procedure, shortened: (§1)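 Agar well diffusion: 15-20 mL agar per dish, plates dried 1 h at 37 ± 2 °C in laminar flow, then seeded. Wells cut with an agar punch, each loaded with compound dissolved in DMSO (6.25 or 12.5 μg/mL). DMSO solvent control, ciprofloxacin standard. Plates in triplicate, incubated 37 ± 2 °C for 24–48 h. Inhibition zone diameter read in mm, with SD.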

Aspergillus niger [2] = assay: Antifungal activity against Aspergillus niger at 12.5 ug/ml after 72 hrs by well plate method
Salmonella sp. [3] = assay: Antibacterial activity against Salmonella sp. at 12.5 ug/ml after 24 to 48 hrs by well plate diffusion method; procedure, shortened: as §1
Xanthomonas sp. [4] = assay: Antibacterial activity against Xanthomonas sp. at 12.5 ug/ml after 24 to 48 hrs by well plate diffusion method; procedure, shortened: as §1
Penicillium sp. [5] = assay: Antifungal activity against Penicillium sp. at 12.5 ug/ml after 72 hrs by well plate method
Staphylococcus aureus [6] = assay: Antibacterial activity against Staphylococcus aureus at 6.25 ug/ml after 24 to 48 hrs by well plate diffusion method; procedure, shortened: as §1
Aspergillus terreus [7] = assay: Antifungal activity against Aspergillus terreus at 6.25 ug/ml after 72 hrs by well plate method
Procedure, shortened: (§2)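 Sabouraud agar: peptone 10 g, glucose 40 g, agar 20 g per litre water, pH 5.7. Spore suspension made from a loopful of fungus in 3 mL normal saline and lawned on 20 mL agar per dish. Excess decanted, plates dried 1 h at 37 °C. Wells punched and loaded with compound in DMSO (6.25 or 12.5 μg/mL). DMSO control. Triplicate plates held at 25 °C for 72 h. Inhibition zone diameter measured. A. terreus strain NCIM 1325.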

Penicillium sp. [8] = assay: Antifungal activity against Penicillium sp. at 6.25 ug/ml after 72 hrs by well plate method
Aspergillus niger [9] = assay: Antifungal activity against Aspergillus niger at 6.25 ug/ml after 72 hrs by well plate method
Escherichia coli [10] = assay: Antibacterial activity against Escherichia coli at 12.5 ug/ml after 24 to 48 hrs by well plate diffusion method; procedure, shortened: as §1
Aspergillus terreus [11] = assay: Antifungal activity against Aspergillus terreus at 12.5 ug/ml after 72 hrs by well plate method; procedure, shortened: as §2
Salmonella sp. [12] = assay: Antibacterial activity against Salmonella sp. at 6.25 ug/ml after 24 to 48 hrs by well plate diffusion method; procedure, shortened: as §1
Aspergillus flavus [13] = assay: Antifungal activity against Aspergillus flavus at 6.25 ug/ml after 72 hrs by well plate method
Xanthomonas sp. [14] = assay: Antibacterial activity against Xanthomonas sp. at 6.25 ug/ml after 24 to 48 hrs by well plate diffusion method; procedure, shortened: as §1
Aspergillus flavus [15] = assay: Antifungal activity against Aspergillus flavus at 12.5 ug/ml after 72 hrs by well plate method
Escherichia coli [16] = assay: Antibacterial activity against Escherichia coli at 6.25 ug/ml after 24 to 48 hrs by well plate diffusion method; procedure, shortened: as §1

Row | Compound | zone of inhibition at 12.5 µg/mL (Staphylococcus aureus [1]) [mm] | zone of inhibition at 12.5 µg/mL (Aspergillus niger [2]) [mm] | zone of inhibition at 12.5 µg/mL (Salmonella sp. [3]) [mm] | zone of inhibition at 12.5 µg/mL (Xanthomonas sp. [4]) [mm] | zone of inhibition at 12.5 µg/mL (Penicillium sp. [5]) [mm] | zone of inhibition at 6.25 µg/mL (Staphylococcus aureus [6]) [mm] | zone of inhibition at 6.25 µg/mL (Aspergillus terreus [7]) [mm] | zone of inhibition at 6.25 µg/mL (Penicillium sp. [8]) [mm] | zone of inhibition at 6.25 µg/mL (Aspergillus niger [9]) [mm] | zone of inhibition at 12.5 µg/mL (Escherichia coli [10]) [mm] | zone of inhibition at 12.5 µg/mL (Aspergillus terreus [11]) [mm] | zone of inhibition at 6.25 µg/mL (Salmonella sp. [12]) [mm] | zone of inhibition at 6.25 µg/mL (Aspergillus flavus [13]) [mm] | zone of inhibition at 6.25 µg/mL (Xanthomonas sp. [14]) [mm] | zone of inhibition at 12.5 µg/mL (Aspergillus flavus [15]) [mm] | zone of inhibition at 6.25 µg/mL (Escherichia coli [16]) [mm]
1 | Fc1ccc(-c2cc(-c3nc4ccccc4[nH]3)c3cc(Cl)ccc3n2)cc1 | 13 | 12 | 9 | 10 | 18 | 12 | 13 | 16 | 10 | 13 | 14 | – | – | – | – | –
2 | Fc1ccc(-c2cc(-c3nc4cc(Cl)c(Cl)cc4[nH]3)c3cc(F)ccc3n2)cc1 | 15 | 13 | 12 | 16 | 12 | 14 | – | – | 10 | 12 | 9 | 9 | 12 | 12 | 15 | –
3 | COc1ccc2nc(-c3cc(-c4ccc(F)cc4)nc4ccccc34)[nH]c2c1 | 12 | 12 | 11 | 14 | 18 | 12 | 12 | 16 | 10 | 14 | 13 | 10 | – | 12 | 10 | 12
4 | OC(Cn1cncn1)(Cn1cncn1)c1ccc(F)cc1F [FLUCONAZOLE] | – | 18 | – | – | 21 | – | 16 | 19 | 14 | – | 18 | – | 15 | – | 20 | –
5 | Fc1ccc(-c2cc(-c3nc4ncccc4[nH]3)c3cc(F)ccc3n2)cc1 | 12 | 13 | 13 | 16 | 15 | 12 | 10 | 14 | 11 | 13 | 15 | 13 | 11 | 15 | 14 | –
6 | Fc1ccc(-c2cc(-c3nc4ccc(F)cc4[nH]3)c3cc(F)ccc3n2)cc1 | 12 | 17 | 13 | 14 | 13 | 12 | 10 | 13 | 10 | 16 | 9 | 9 | – | – | – | 16
7 | Fc1ccc(-c2cc(-c3nc4ncccc4[nH]3)c3cc(Cl)ccc3n2)cc1 | 18 | 14 | 20 | 16 | 13 | 14 | 9 | – | 12 | 16 | 15 | 9 | – | 15 | 10 | 16
8 | Fc1ccc(-c2cc(-c3nc4ccc(Cl)cc4[nH]3)c3cc(F)ccc3n2)cc1 | 12 | 10 | 11 | 12 | 17 | 12 | 10 | 15 | – | 11 | 14 | – | – | 11 | 10 | 10
9 | Fc1ccc(-c2cc(-c3nc4ncccc4[nH]3)c3ccccc3n2)cc1 | 16 | 16 | 12 | 14 | 17 | 16 | 9 | 16 | 14 | 14 | 10 | 9 | – | 10 | 11 | 14
10 | Fc1ccc(-c2cc(-c3nc4ccc(Cl)cc4[nH]3)c3cc(Cl)ccc3n2)cc1 | 16 | 10 | 13 | 10 | 17 | 16 | 9 | 12 | – | 12 | 9 | 10 | – | – | 17 | 12
11 | Fc1ccc(-c2cc(-c3nc4ccc(F)cc4[nH]3)c3ccccc3n2)cc1 | 16 | 14 | 11 | 13 | 15 | 10 | 12 | 12 | – | 11 | 12 | 10 | – | – | 14 | 10
12 | O=C(O)c1cn(C2CC2)c2cc(N3CCNCC3)c(F)cc2c1=O [CIPROFLOXACIN] | 20 | – | 31 | 22 | – | 18 | – | – | – | – | – | 19 | – | 18 | – | –
13 | Fc1ccc(-c2cc(-c3nc4ccccc4[nH]3)c3cc(F)ccc3n2)cc1 | 15 | 12 | 15 | 14 | 12 | 14 | 9 | 12 | 10 | 15 | 9 | 15 | – | 14 | 10 | 10
